Calls of active or inactive are those of the source. The calls are words filed in the database; no cut-off is given here.
System: Rattus norvegicus
Test: Inhibition of pentagastrin-stimulated acid secretion in perfused Ghosh Schild rat stomach at 0.3 umol/kg, intraduodenal
Format: functional
Design: scale not given: the % may be the effect or the level left
Settings: not given
In short: (§1)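 Anaesthetised rat with perfused stomach: 37 °C saline at 0.5 mL/min. Effluent titrated to pH 7 with 0.01 N NaOH in 15-min fractions. Secretion driven by continuous iv pentagastrin, 1 µg/kg (1.65 mL/h). Compound given intraduodenally in 2.5 mL/kg volume 60 min after infusion start. Body temperature held at 37.8-38 °C.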

SMILES	Activity [%]
CNC(=O)c1cn2c(C)c(C)nc2c2c1CC[C@@H](c1ccccc1)O2	62

System: not listed separately
Test: Distribution coefficient, log D of the compound
Format: physicochemical
Settings: octanol/water
In short: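 Distribution between 1-octanol and aqueous KCl measured by potentiometric titration over pH 2.0-11.0 at 25 °C.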

SMILES	logD
Cc1nc2c3c(c(C(=O)N(C)C)cn2c1C(=O)N(C)C)CCC(c1ccccc1)O3 (racemic)	1.69
COCCNC(=O)c1c(C)nc2c3c(c(C(=O)N(C)C)cn12)CCC(c1ccccc1)O3 (racemic)	1.95
CC(=O)c1c(C)nc2c3c(c(C(=O)N(C)C)cn12)CCC(c1ccccc1)O3 (racemic)	2.55

Next, values leading:

logD	SMILES
2.19	Cc1nc2c3c(c(C(=O)N4CC(O)C4)cn2c1C)CCC(c1ccccc1)O3 (racemic)
1.9	Cc1nc2c3c(c(C(=O)NS(C)(=O)=O)cn2c1C)CCC(c1ccccc1)O3 (racemic)
0.7	Cc1nc2c3c(c(C(=O)O)cn2c1C)CCC(c1ccccc1)O3 (racemic)

Molecular target: not listed separately
Test: (§2) Inhibition of H+/K+ ATPase in hog gastric mucosa
Format: tissue-based, Sus scrofa
Settings: not given
In short: (§3)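 Hog gastric mucosa H+/K+-ATPase (0.5-1 µg/100 µL, with nigericin 1:1) in 4 mM Pipes/8 mM Tris pH 7.4, 0.25 M sucrose, 1 mM MgCl2, stimulated by 1 mM KCl. Compound 1e-4 to 1e-9 M final from DMSO stocks. Started with 1 mM Na-ATP, 30 min room temperature. Phosphate read by malachite green at 680 nm after 15 min.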

SMILES	pIC50
Cc1nc2c3c(c(C(=O)N(C)C)cn2c1Br)CC[C@H](c1ccccc1)O3	< 4
Cc1nc2c3c(c(C(=O)N(C)C)cn2c1C)CC[C@H](c1ccccc1F)O3	5.3
CCc1c(C)nc2c3c(c(C(=O)N(C)C)cn12)CC[C@H](c1ccccc1)O3	4.4
CC(=O)c1c(C)nc2c3c(c(C(=O)N(C)C)cn12)CC[C@H](c1ccccc1)O3	< 4
CON(C)C(=O)c1cn2c(C)c(C)nc2c2c1CC[C@H](c1ccccc1)O2	4.5
CC(=O)c1c(C)nc2c3c(c(C(=O)N(C)C)cn12)CCC(c1ccccc1)O3 (racemic)	< 4

The remaining lines, values ahead:

pIC50	SMILES
6.3	CNC(=O)c1cn2c(C)c(C)nc2c2c1CC[C@@H](c1ccccc1)O2
5.4	Cc1nc2c3c(c(C(=O)N(C)C)cn2c1C)CC[C@H](c1ccccc1)O3
4.4	CNC(=O)c1cn2c(C)c(C)nc2c2c1CC[C@H](c1ccccc1)O2
4.5	Cc1nc2c3c(c(C(=O)N4CCCC4)cn2c1C)CC[C@H](c1ccccc1)O3
5.1	Cc1nc2c3c(c(C(=O)NC4CC4)cn2c1C)CC[C@H](c1ccccc1)O3
5.1	Cc1nc2c3c(c(C(=O)N4CCC4)cn2c1C)CC[C@H](c1ccccc1)O3
5.9	Cc1nc2c3c(c(C(=O)N4CC(O)C4)cn2c1C)CCC(c1ccccc1)O3 (racemic)
4.2	Cc1nc2c3c(c(C(=O)NS(C)(=O)=O)cn2c1C)CCC(c1ccccc1)O3 (racemic)
5.2	Cc1nc2c3c(c(C(=O)O)cn2c1C)CCC(c1ccccc1)O3 (racemic)

Species on record: Sus scrofa
Test: as §2
Format: tissue-based
Settings: not given
In short: as §3

Activity	SMILES
inactive	Cc1nc2c3c(c(C(=O)N(C)C)cn2c1C(=O)N(C)C)CCC(c1ccccc1)O3 (racemic)
inactive	COCCNC(=O)c1c(C)nc2c3c(c(C(=O)N(C)C)cn12)CCC(c1ccccc1)O3 (racemic)

System: Rattus norvegicus
Test: Inhibition of pentagastrin-stimulated acid secretion in perfused Ghosh Schild rat stomach at 3 umol/kg, intraduodenal
Format: functional
Design: scale not given: the % may be the effect or the level left
Settings: not given
In short: as §1

SMILES	Activity [%]
Cc1nc2c3c(c(C(=O)N(C)C)cn2c1Br)CC[C@H](c1ccccc1)O3	38
Cc1nc2c3c(c(C(=O)N(C)C)cn2c1C)CC[C@H](c1ccccc1)O3	36
CNC(=O)c1cn2c(C)c(C)nc2c2c1CC[C@H](c1ccccc1)O2	38
Cc1nc2c3c(c(C(=O)N(C)C)cn2c1C)CC[C@H](c1ccccc1F)O3	42
Cc1nc2c3c(c(C(=O)N4CCCC4)cn2c1C)CC[C@H](c1ccccc1)O3	27
Cc1nc2c3c(c(C(=O)NC4CC4)cn2c1C)CC[C@H](c1ccccc1)O3	40
CCc1c(C)nc2c3c(c(C(=O)N(C)C)cn12)CC[C@H](c1ccccc1)O3	20
Cc1nc2c3c(c(C(N)=O)cn2c1C)CC[C@H](c1ccccc1)O3	30
Cc1nc2c3c(c(C(=O)N4CCC4)cn2c1C)CC[C@H](c1ccccc1)O3	37
CC(=O)c1c(C)nc2c3c(c(C(=O)N(C)C)cn12)CC[C@H](c1ccccc1)O3	31
CON(C)C(=O)c1cn2c(C)c(C)nc2c2c1CC[C@H](c1ccccc1)O2	20
Cc1nc2c3c(c(C(=O)N4CC(O)C4)cn2c1C)CCC(c1ccccc1)O3 (racemic)	54
Cc1nc2c3c(c(C(=O)NS(C)(=O)=O)cn2c1C)CCC(c1ccccc1)O3 (racemic)	38
Cc1nc2c3c(c(C(=O)O)cn2c1C)CCC(c1ccccc1)O3 (racemic)	15

System: Gastric gland
Test: Inhibition of acid secretion in rabbit intact gastric glands assessed as […] accumulation
Format: functional, tissue-based
Settings: Oryctolagus cuniculus
In short: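 Isolated gastric glands in Krebs-Henseleit with 2 mg/mL rabbit serum albumin and 2 mg/mL glucose. Incubated 30 min at 37 °C, shaking, with 0.125 µM 14C-aminopyrine at pH 7.4, stimulated by 1 mM dibutyryl cAMP, inhibitor 3 nM-100 µM. Stopped by centrifugation. Accumulation taken from pellet/supernatant radioactivity ratio. IC50 from fitted inhibition equation.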

SMILES	IC50 [µM]	Activity
Cc1nc2c3c(c(C(=O)N(C)C)cn2c1Br)CC[C@H](c1ccccc1)O3	31.6	–
Cc1nc2c3c(c(C(=O)N(C)C)cn2c1C)CC[C@H](c1ccccc1F)O3	0.398	–
CCc1c(C)nc2c3c(c(C(=O)N(C)C)cn12)CC[C@H](c1ccccc1)O3	10	–
CC(=O)c1c(C)nc2c3c(c(C(=O)N(C)C)cn12)CC[C@H](c1ccccc1)O3	–	inactive
Cc1nc2c3c(c(C(=O)NS(C)(=O)=O)cn2c1C)CCC(c1ccccc1)O3 (racemic)	–	inactive
CC(=O)c1c(C)nc2c3c(c(C(=O)N(C)C)cn12)CCC(c1ccccc1)O3 (racemic)	–	inactive

Continued, in another order:

IC50 [µM]	SMILES	Activity
2	CNC(=O)c1cn2c(C)c(C)nc2c2c1CC[C@@H](c1ccccc1)O2	–
2.51	Cc1nc2c3c(c(C(=O)N(C)C)cn2c1C)CC[C@H](c1ccccc1)O3	–
5.01	CNC(=O)c1cn2c(C)c(C)nc2c2c1CC[C@H](c1ccccc1)O2	–
2.51	Cc1nc2c3c(c(C(=O)N4CCCC4)cn2c1C)CC[C@H](c1ccccc1)O3	–
2	Cc1nc2c3c(c(C(=O)NC4CC4)cn2c1C)CC[C@H](c1ccccc1)O3	–
25.1	Cc1nc2c3c(c(C(N)=O)cn2c1C)CC[C@H](c1ccccc1)O3	–
1.58	Cc1nc2c3c(c(C(=O)N4CCC4)cn2c1C)CC[C@H](c1ccccc1)O3	–
63.1	Cc1nc2c3c(c(C(=O)N4CC(O)C4)cn2c1C)CCC(c1ccccc1)O3 (racemic)	–
25.1	Cc1nc2c3c(c(C(=O)O)cn2c1C)CCC(c1ccccc1)O3 (racemic)	–

System: Rattus norvegicus
Test: Inhibition of pentagastrin-stimulated acid secretion in perfused Ghosh Schild rat stomach at 1 umol/kg, intraduodenal
Format: functional
Design: scale not given: the % may be the effect or the level left
Settings: not given
In short: as §1

SMILES	Activity [%]
Cc1nc2c3c(c(C(=O)N(C)C)cn2c1C(=O)N(C)C)CCC(c1ccccc1)O3 (racemic)	26
COCCNC(=O)c1c(C)nc2c3c(c(C(=O)N(C)C)cn12)CCC(c1ccccc1)O3 (racemic)	54
CC(=O)c1c(C)nc2c3c(c(C(=O)N(C)C)cn12)CCC(c1ccccc1)O3 (racemic)	55

System: not listed separately
Test: Dissociation constant, pKa of the compound
Format: physicochemical
Settings: not given
In short: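 Potentiometric cosolvent titration in 0.15 mol/L KCl, pH 2.0-11.0, 25 °C, methanol as cosolvent in varying portions; titrants 0.5 mol/L KOH and HCl.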

SMILES	pKa
Cc1nc2c3c(c(C(=O)N(C)C)cn2c1C(=O)N(C)C)CCC(c1ccccc1)O3 (racemic)	4.51
COCCNC(=O)c1c(C)nc2c3c(c(C(=O)N(C)C)cn12)CCC(c1ccccc1)O3 (racemic)	4.38
CC(=O)c1c(C)nc2c3c(c(C(=O)N(C)C)cn12)CCC(c1ccccc1)O3 (racemic)	3.73

Further lines, results first:

pKa	SMILES
6.63	Cc1nc2c3c(c(C(=O)N4CC(O)C4)cn2c1C)CCC(c1ccccc1)O3 (racemic)
2.5	Cc1nc2c3c(c(C(=O)NS(C)(=O)=O)cn2c1C)CCC(c1ccccc1)O3 (racemic)
2.65	Cc1nc2c3c(c(C(=O)O)cn2c1C)CCC(c1ccccc1)O3 (racemic)
